Here are results for five substances from PMC3906126 (Biochemistry, 2013).

No end group written: not given here.

For assay [1], the target named is T1, WW1–WW2 tandem module of WWOX (Homo sapiens, UniProt Q9NZC7).
T1 sequence (Q9NZC7 16-91): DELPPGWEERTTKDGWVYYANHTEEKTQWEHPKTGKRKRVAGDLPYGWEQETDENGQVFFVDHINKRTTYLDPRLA
Kind of assay: ITC binding of ErbB4 PPXY peptides to WW1–WW2 tandem module of WWOX. The note with it: Table 4, pH 7.0, 25°C, mean ± SD, at least three measurements. In short, it runs like this:
(§1)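 His-tagged human WWOX constructs: WW1 (residues 16–50), WW1–WW2 tandem (16–91), and WW2 (57–91) carrying Y85W. Expressed in E. coli BL21*(DE3) and purified by Ni-NTA then SEC. 12-mer ErbB4 peptides (4 mM in syringe) injected 25× into 40–60 μM protein at 25 °C. Buffer: 50mM sodium phosphate, 100mM NaCl, 1mM EDTA, 5mM β-mercaptoethanol, pH 7.0. Buffer-titration heats subtracted. One-site fit with stoichiometry fixed at 1 gives Kd and ΔH. At least 3 repeats, SD.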

The target of a further assay is WW2W domain of WWOX (Homo sapiens, UniProt Q9NZC7, Y85W). Kind of assay: ITC binding of ErbB4 PPXY peptides to WW2W. To be noted: for ΔH: Table 3, pH 7.0, 25°C, mean ± SD, at least three measurements. In outline:
as §1

For the next assay, the target named is T2, WW1 domain of WWOX (Homo sapiens, UniProt Q9NZC7).
T2 sequence (Q9NZC7 16-50 limits assumed): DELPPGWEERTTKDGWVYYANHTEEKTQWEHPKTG
Briefly: ITC binding of ErbB4 PPXY peptides to WW1 domain of WWOX. In short, it runs like this: as §1

A further assay concerns WW2 domain of WWOX. Kind of assay: ITC binding of WW1 domain of WWOX to WW2 domain and vice versa. Also noted: species or system human.

Sequence of WW2W domain of WWOX (Q9NZC7 57-91 Y85W limits assumed): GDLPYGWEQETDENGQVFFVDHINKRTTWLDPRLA

As to H-FNIPPPIYTSRA-OH [ErbB4_PY1], the ΔH in assay [1] is -7.25 ± 0.88 kcal/mol; at WW2W domain of WWOX it was -4.74 ± 0.52 kcal/mol. Moreover, the “affinity of binding to WW1 domain (in words)” value on WW1 domain of WWOX is reported as “in the order of hundreds of micromolar”.

As to H-GHSPPPAYTPMS-OH [ErbB4_PY2], the figures for the ΔH (in assay [1]; on WW2W domain of WWOX) were -4.88 ± 0.28 kcal/mol and -8.08 ± 1.09 kcal/mol, respectively. In addition, the “affinity of binding to WW1 domain (in words)” value at WW1 domain of WWOX was “in the order of hundreds of micromolar”.

Regarding H-TVLPPPPYRARN-OH [PY3_A+5], the “enthalpy released relative to the PY3_WT peptide” value on WW1 domain of WWOX (ΔH of mutant versus PY3_WT) is reported as “more than −5 kcal/mol”.

For the substance H-TVLPPPPYRHRN-OH [ErbB4_PY3], the ΔH is -5.00 ± 0.30 kcal/mol in assay [1] and -4.15 ± 0.28 kcal/mol on WW2W domain of WWOX. In addition, at WW2W domain of WWOX (Tables 1 and 3 compared), the “affinity for WW2W domain relative to binding of WW1 domain” value is on record as “more than two-fold stronger”.

For “WW1: WW1 domain (residues 16–50) of human WWOX, recombinant with N-terminal His-tag ({His‑tag}-DELPPGWEERTTKDGWVYYANHTEEKTQWEHPKTG)”, the “binding between the two WW domains” value in the assay with WW2 domain of WWOX is “no observable binding”.
